The list is not random: actives were taken first. Their share in the collection is about 4.1%.
KCNQ1 pot – potentiators or activators of KCNQ1 channel, primary screen, cell-based, thallium flux, high-throughput; CHO-K1 KCNQ1, thallium flux FluxOR fluorescence; hits give high values; B-score at 10 µM; 310,000 compounds, 0.35% hits;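 active = fluorescence ratio B-score, a plate-corrected score, at least three library SD, with initial intensity B-score within 5 SD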
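System: Stable KCNQ1 CHO-K1 line | Incubation: 90 min dye loading and 20 min compound exposure, both at room temperature | Measure: Ratio B score | Medium: Assay buffer for compound exposure, DMSO matched across wells | Compound dosing: Single-concentration screen | Probe or stimulus: K+/Tl+ depolarizing stimulus | Measured by: Kinetic FluxOR fluorescence, 10 s baseline plus 110 s post-stimulus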
KCC2 mod – KCC2 cotransporter modulators, thallium flux, primary screen, cell-based, HEK293 KCC2, FluoZin-2 fluorescence, MLSMR; Solute carrier family 12 member 5 (Homo sapiens), Q9H2X9; KCC2 cells, thallium flux FluoZin-2 fluorescence; B-score of Tl+ flux slope (higher = more flux/activation; lower = inhibition) at 10 µM; 190,000 compounds, 2.2% hits; AID 1456, 2008;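 active = thallium flux slope and its plate-corrected score both differing from the plate sample mean at a set confidence after two filtering rounds, in either direction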;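 note: slope of fluorescence scaled to starting intensity during 10 to 20 s after thallium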
KCNQ1 block – inhibitors of human KCNQ1 channel, primary screen, cell-based, thallium flux, high-throughput; Potassium voltage-gated channel subfamily KQT member 1 (Homo sapiens), P51787; CHO-K1 KCNQ1, FluxOR thallium flux fluorescence; hits give high values; B-score at 10 µM; 310,000 compounds, 1.3% hits; AID 2642, 2010;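 active = compounds whose thallium flux B-score, printed positive for inhibition, exceeds three library SD while starting fluorescence stays within three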;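 note: channel opened by potassium depolarization with thallium stimulus after 20 min compound exposure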
KCNK3 block – human KCNK3 channel inhibitors, primary screen, CHO cells, FluxOR thallium flux, B-score | FluxOR fluorescence; hits give low values | B-score at 10 µM | 340,000 compounds, 0.84% hits;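 active = B-score under library mean minus 4 SD, starting fluorescence ratio at most library mean plus 5 SD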;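 note: more negative B-score means stronger inhibition of thallium flux through KCNK3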
KCNK9 inh – KCNK9 potassium channel inhibitors, primary screen, HEK293 cells, thallium flux; Potassium channel subfamily K member 9 (Homo sapiens), Q9NPC2; FluxOR thallium flux fluorescence; hits give low values; B-score at 10 µM; 310,000 compounds, 1.2% hits;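 active = ratio B-score over 3 SD below the library mean, with starting fluorescence within 5 SD of its mean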;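 note: negative B-score means less thallium flux so channel inhibition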
Target sequence (Q9NPC2 whole entry, looked up): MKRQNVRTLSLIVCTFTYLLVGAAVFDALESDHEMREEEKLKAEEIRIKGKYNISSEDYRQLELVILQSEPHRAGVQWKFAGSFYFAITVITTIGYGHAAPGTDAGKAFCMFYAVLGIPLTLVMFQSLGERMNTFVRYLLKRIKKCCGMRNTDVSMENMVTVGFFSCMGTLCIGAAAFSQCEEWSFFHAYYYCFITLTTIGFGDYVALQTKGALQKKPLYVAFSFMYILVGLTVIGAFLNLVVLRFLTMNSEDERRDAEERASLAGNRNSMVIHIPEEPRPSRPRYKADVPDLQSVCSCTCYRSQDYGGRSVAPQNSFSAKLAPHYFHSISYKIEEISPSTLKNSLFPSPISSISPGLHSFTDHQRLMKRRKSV
hERG rescue – hERG rescue from dofetilide block, primary screen, cell-based, CHO-hERG, FluxOR thallium flux, dofetilide IC70 | activation (rescue from dofetilide block), less the hit threshold, % at 10 µM | Voltage-gated inwardly rectifying potassium channel KCNH2 (Homo sapiens), Q12809 | dofetilide IC70 present | 310,000 compounds, 0.51% hits;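 active = activation above the mean of controls blocked by dofetilide plus 5 SD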;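 note: thallium influx through hERG after potassium depolarization seen as dye fluorescence rise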
KCC2 sec1 – KCC2 modulators in sodium-free buffer, confirmation, cell-based, HEK293 KCC2, thallium flux, secondary assay. AID 1713, 2009. shares compounds with KCC2 mod. normalised thallium flux (F/F0 slope) at 10 µM. FluoZin2 fluorescence; hits give high values. 3,700 compounds, 15% hits;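 active = thallium flux slope above the same plate's solvent-only control mean plus 3 SD; inconclusive = the two replicate wells disagree; inactive = no significant difference from solvent-only control wells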
KCC2 bumet counter – thallium flux persisting under bumetanide in KCC2 cells, confirmation, counter-screen for KCC2 modulator project, cell-based, HEK293 KCC2, FluoZin2, secondary assay 3. 3,700 compounds, 49% hits. HEK293-KCC2 + bumetanide/ouabain; hits give high values. normalized thallium flux at 10 µM. shares compounds with KCC2 mod. AID 1714, 2009;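 active = thallium entry rate above the same plate's blocked-transporter control wells by more than 3 SD; inconclusive = the two repeat wells disagree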;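 note: raw slope of fluorescence over initial fluorescence between 10 and 20 s after thallium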
KCC2 secondary2 – KCC2 modulators without ouabain present, confirmation, cell-based, HEK293 KCC2, thallium flux, FluoZin2, secondary assay 2; 3,700 compounds, 23% hits; shares compounds with KCC2 mod; thallium flux FluoZin2 fluorescence; actives lie on both sides; F/F0 rise rate, 10–20 s post-thallium; normalized thallium flux at 10 µM; AID 1715, 2009;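 active = thallium flux slope more than 3 SD above or below the plate's solvent-only control mean, mostly below; inconclusive = the two repeat wells disagreed; inactive = no significant shift from solvent-only controls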;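 note: raw slope with 0.1% DMSO as baseline and bumetanide as block control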
HEK293 Tl flux – thallium flux modulation in parental HEK cells, confirmation, counter-screen for KCC2 modulator project, cell-based, counterscreen 1. shares compounds with KCC2 mod. HEK293 parental cells, thallium flux FluoZin2, ouabain; baseline-ratio fluorescence slope, 10–20 s after thallium. thallium flux rate (normalised fluorescence) at 10 µM. 3,700 compounds, 46% hits;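 active = thallium flux rate significantly above the same plate's solvent-only control wells, beyond their mean plus 3 SD; inconclusive = the two replicate wells gave conflicting results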
KCC2 ouabain – KCC2 inhibitors and activators, ouabain retest, confirmation, HEK-KCC2 cells. shares compounds with KCC2 mod. AID 1717, 2009. HEK293-KCC2, thallium flux FluoZin2 fluorescence; bidirectional: low = inhibitor, high = activator. raw Tl+ flux slope (below DMSO = inhibition, above = activation) at 10 µM. 3,700 compounds, 48% hits;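 active = thallium flux slope beyond 3 SD from same-plate DMSO control mean in most replicates, usually higher, sometimes lower; inconclusive = repeat tests gave conflicting results; inactive = no significant difference from controls in most replicates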;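 note: slope of initial-normalized fluorescence between seconds 10 and 20 after thallium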
HEK293 Tl flux2 – native HEK Tl+ uptake effects, second counter-screen – HEK cells, counterscreen 2, counter-screen for KCC2 modulator project, confirmation; shares compounds with KCC2 mod; 3,700 compounds, 33% hits; thallium flux slope at 10 µM; AID 1718, 2009; HEK293 parental, thallium flux FluoZin-2 fluorescence slope;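 active = thallium flux slope above the same plate's solvent-control mean plus 3 SD in both duplicate wells; inconclusive = duplicate wells that disagreed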;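 note: run without ouabain in cells lacking the KCC2 cotransporter; slope of fluorescence scaled to its starting value between 10 and 20 s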
Active calls of the source: *; i = inactive; ? = inconclusive; . = not tested or not shown.

SMILES	KCNQ1 pot	KCC2 mod	KCNQ1 block	KCNK3 block	KCNK9 inh	hERG rescue	KCC2 sec1	KCC2 bumet counter	KCC2 secondary2	HEK293 Tl flux	KCC2 ouabain	HEK293 Tl flux2
CC(C)C[C@H]1C(=O)N2CCCC2[C@]2(O)O[C@](NC(=O)[C@@H]3C=C4c5cccc6[nH]cc(c56)CC4N(C)C3)(C(C)C)C(=O)N12 (some centres not stated)	i	-0.64	8*	i	i	-10	.	.	.	.	.	.
COc1ccc(-[n+]2c(-c3ccccc3)cc(-c3ccccc3)cc2-c2ccccc2)cc1	i	.	6*	.	-8.8*	-30	.	.	.	.	.	.
O=C1NC(=O)C2(Cc3ccccc3N3CCCC32)C(=O)N1Cc1ccccc1 (configuration not stated)	i	-0.78	i	i	i	-12	.	.	.	.	.	.
CCOC(=O)C(O)(c1ccc(NC(=S)NC(=O)c2ccc(Cl)cc2Cl)c(C)c1)C(F)(F)F (configuration not stated)	i	5.5*	i	i	i	-6	0.0063	0.029*	0.036	0.014*	0.029*	0.016*
CC(C)c1ccc(N=Nc2c(O)[nH]c(=O)[nH]c2=O)cc1	i	0.11	i	i	i	-7	.	.	.	.	.	.
CN(C)C1(CNC(=O)Nc2ccc(Cl)c(Cl)c2)CCCCC1	i	.	i	i	i	-9	.	.	.	.	.	.
c1ccc(-c2nnc(C3CC(c4cccnc4)=NO3)o2)cc1 (configuration not stated)	i	1.5	i	i	i	-5	.	.	.	.	.	.
COc1ccc(CN2CCN(C(=O)Cc3ccccc3)CC2)c(OC)c1	i	0.01	i	i	i	-4	.	.	.	.	.	.
Oc1ccc(-[n+]2c(-c3ccccc3)cc(-c3ccccc3)cc2-c2ccccc2)cc1	i	.	10*	i	-7.3*	-50	.	.	.	.	.	.
O=C1CN=C(c2ccccc2Cl)c2cc(Br)ccc2N1	i	.	i	i	i	-4	.	.	.	.	.	.
CC(=O)OC1C(=O)OCC23CCC4(C)OC4C2OC2CC(OC(=O)C=CC=CC(=O)OCCC1C)C3(C)C21CO1 (configuration not stated)	.	.	.	i	.	.	.	.	.	.	.	.
CC/C(=N\NC(=O)c1ccccc1Cl)c1c(O)n(C2CCCCC2)c(=O)[nH]c1=O	i	.	i	i	i	-13	.	.	.	.	.	.
N#CCCn1cc(C(=O)NCc2ccccc2)c(-c2ccc3c(c2)OCCO3)n1	i	-1.6	i	i	i	-3	.	.	.	.	.	.
Clc1ccc(C[n+]2c(-c3ccccc3)cc(-c3ccccc3)cc2-c2ccccc2)cc1	i	.	13*	i	-8.3*	-36	.	.	.	.	.	.
O=C(c1cc(C(=O)NCc2ccccc2)c(=O)n(Cc2ccccc2)c1)c1cc(Br)ccc1O	i	-0.84	6*	i	i	-8	.	.	.	.	.	.
CC1=CC2/C=C(\C)CCC(O)C(O)/C=C/C(=O)C23C(=O)NC(CC(C)C)C3C1C (configuration not stated)	10*	-1.8	i	i	i	-12	.	.	.	.	.	.
CCN(CC)c1ccc(/C=C2\C(=O)NC(=S)N(c3ccc(OC)cc3OC)C2=O)o1	i	.	6*	i	i	-23	.	.	.	.	.	.
c1cc2c(cc1[C@H]1OC[C@H]3[C@@H]1CO[C@H]3c1ccc3c(c1)OCO3)OCO2	.	.	.	i	.	.	.	.	.	.	.	.
O=c1[nH]c(=S)[nH]c(O)c1N=Nc1ccc(S(=O)(=O)N2CCc3ccccc32)cc1	i	-0.11	i	i	i	13*	.	.	.	.	.	.
